# Screening results from PubChem.
# SIAE inh: inhibitors of human sialic acid acetylesterase SIAE | SIAE FP-Rh probe binding, fluorescence polarization | inhibition, % at 9.66 µM | 370,000 compounds, 0.69% hits | AID 1053197;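 active = inhibition above a cutoff: mean of compounds within the control limits plus 3 SD of those, cut at about 17% in these data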;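 also: 0% = plate median of compound wells and 100% = probe without SIAE protein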
# Target sequence (Q9HAT2 whole entry, looked up): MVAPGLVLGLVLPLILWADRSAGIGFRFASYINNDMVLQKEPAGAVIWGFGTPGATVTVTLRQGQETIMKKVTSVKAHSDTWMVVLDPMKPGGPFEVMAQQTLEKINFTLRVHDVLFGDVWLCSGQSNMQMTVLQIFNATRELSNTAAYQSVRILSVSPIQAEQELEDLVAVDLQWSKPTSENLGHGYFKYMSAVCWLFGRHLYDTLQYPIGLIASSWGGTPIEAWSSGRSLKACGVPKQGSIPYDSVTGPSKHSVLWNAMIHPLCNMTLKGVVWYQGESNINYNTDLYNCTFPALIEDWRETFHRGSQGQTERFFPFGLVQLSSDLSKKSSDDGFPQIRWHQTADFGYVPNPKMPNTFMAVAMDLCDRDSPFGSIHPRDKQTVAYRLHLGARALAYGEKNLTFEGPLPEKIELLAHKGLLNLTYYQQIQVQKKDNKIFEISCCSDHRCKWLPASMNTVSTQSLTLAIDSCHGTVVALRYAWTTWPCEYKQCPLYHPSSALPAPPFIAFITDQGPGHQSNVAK
# Tn6 DDE FP: disrupts Tn6 cyclic peptide binding to fibrin D-Dimer-E complex; inhibition, % at 8.3 µM; 370,000 compounds, 0.21% hits; Fibrin DD(E) TRITC-Tn6 fluorescence polarization displacement; AID 720509; P02675;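 active = inhibition above a per-campaign cutoff: mean of compounds within control limits plus 3 SD, cut at about 15% in these data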;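 also: 0% = median of all compound wells on the plate and 100% = blocking peptide control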
# TCR CD3 inh: human TCR-CD3 binding inhibition; TAMRA-labeled TCR probe fluorescence, biochemical; inhibition, % at 9.4 µM; 360,000 compounds, 0.37% hits; AID 651800; in the data active = inhibition above about 19%;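 also: recombinant mutant TCR 2C K166C tagged with TAMRA read by polarization; 0% = receptor in buffer alone and 100% = receptor with positive control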
# ABHD4 inh: inhibitors of mouse ABHD4; 370,000 compounds, 0.54% hits; inhibition, % at 8.92 µM; Q8VD66; purified mABHD4, FP-Rh probe fluorescence polarization;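 active = inhibition exceeding the mean over every tested compound plus 3 SD, cut at about 30% in these data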;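 also: 0% = plate median of compound wells and 100% = S159A mutant with DMSO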
#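 assay system = mABHD4 protein | compound dosing = single nominal dose of 8.92 µM, 0.89% DMSO final | read-out basis = percent inhibition of probe binding, normalized to plate controls | schedule = Enzyme–compound pre-incubation 45 min, then probe 60 min, both 25 °C | detection = fluorescence polarization, excitation 525 nm, emission 598 nm, BODIPY TMR filters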
# Tn7 DDE FP: inhibitors of Tn7 peptide binding to human fibrin DD(E) | P02675 | FP displacement of FITC-Tn7 peptide from fibrin DD(E); 0% = median of compound wells per plate | inhibition, % at 8.3 µM | 370,000 compounds, 0.13% hits;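 active = inhibition above the mean of compounds falling within the control limits plus 3 SD of them, cut at about 14% in these data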;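 also: 0% = plate median of compound wells and 100% = 10 µM Aha-Tn7 peptide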
#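 Test system – human fibrin DD(E) · Times – 10 min preincubation, 3 h with tracer, room temperature · Detection – fluorescence polarization of the labelled Tn7 tracer · Measure – percent inhibition normalized to high-control wells · Benchmarks – high control wells with 10 µM unlabelled Aha-Tn7 peptide (full inhibition) · Repeats – singlicate testing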
# HTRA1 inh: HTRA1 (human) protease inhibition; inhibition, % at 5.96 µM; Q92743; 340,000 compounds, 0.5% hits; AID 504803; recombinant HTRA1, FP-rhodamine activity-based probe, fluorescence polarization; in the data active = inhibition above about 36%;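 also: 0% = enzyme with DMSO and 100% = wells lacking enzyme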
# SIAE confirm: human SIAE inhibition, confirmation. shares compounds with SIAE inh. SIAE FP-Rh activity-based probe, fluorescence polarization. inhibition, % at 9.66 µM. 2,300 compounds, 13% hits;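 active = mean inhibition of the replicates above the hit cutoff set in the primary screen, cut at about 17% in these data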;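 also: 0% = SIAE with DMSO and probe and 100% = probe without SIAE; inhibitors lower polarization as more probe stays unbound to SIAE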
# * hit, by the source's call; / = no result given. Hits are enriched below; roughly 1.8% of the tested compounds scored in any of these assays.
SMILES,SIAE inh,Tn6 DDE FP,TCR CD3 inh,ABHD4 inh,Tn7 DDE FP,HTRA1 inh,SIAE confirm
COc1cc(NC(=O)c2cccs2)c(OC)cc1NC(=O)c1cccs1,/,/,/,/,/,-0.2,/
COc1ccc2[nH]c(O)c(N=NC(=O)Cc3cccs3)c2c1,18.3*,2.2,12.3,20.2,-8.1,8.7,11.1
O=c1c2cc3cc(Cl)ccc3nc2ncn1CCc1c[nH]c2ccccc12,-27.2,-6.4,/,-5.8,1.6,/,/
COc1ccc(CC2=CC(=O)c3ccccc3C2=O)cc1,17.9*,-5.3,3.9,20.6,1.3,2.3,5.9
COc1ccc2c(c1)CC=C1C2CCC2(C)C(=O)C(=NO)CC12 (configuration not stated),19.3*,0.2,6.1,-13.1,-13.0,-7.5,22.2*
COc1ccc(-n2nnc3c(=O)n(C/C=C/c4ccccc4)cnc32)cc1,20.6*,6.1,-6.6,4.2,3.5,0.6,-3.4
COc1cc(CNc2ccc(O)cc2)cc(Br)c1OCc1ccccc1F,/,/,/,/,/,32.6,/
CCCCN1CNC(=S)N(c2ccc(C(=O)OCC)cc2)C1,18.4*,-0.2,-3.2,-3.7,7.2,-0.1,-2.6
Nc1ccc(C(=O)O)cc1S(=O)(=O)O,24.7*,8.8,-5.6,1.6,2.2,2.0,-3.1
Cc1c(C2(O)CCCCC2)[nH]c2ccc(C#N)cc12,17.9*,1.9,0.7,0.8,-2.0,-9.6,0.0
Cn1cc(C(=O)N2CCc3ccccc32)cn1,184.3*,0.2,-3.0,1.7,-3.8,6.7,0.9
CC(C)CN1C(=O)[C@@]2(CC(=O)N(C)C2c2ccccc2)c2cc(-n3cc(CO)nn3)ccc21 (some centres not stated),4.0,9.2,/,4.0,-0.9,/,/
CCN1C(=O)/C(=C2/Sc3ccccc3N2CC)S/C1=N\c1ncn[nH]1,19.1*,-11.4,3.7,26.9,-3.3,16.8,-1.5
Cc1nnc(C)c2c(C)n(-c3ccc(Cl)c(N)c3)c(C)c12,5.4,-3.0,1.3,7.1,-7.9,18.9,/
COc1cc(NC(=O)c2cc3ccccc3cc2O)c(OC)cc1Cl,18.3*,-5.9,-4.5,6.6,1.1,-8.2,5.7
C[C@]12CCC(=O)C=C1C=C[C@@H]1[C@@H]2CC[C@@]2(C)[C@H]1CC[C@@]21CCC(=O)O1,19.3*,-6.3,-4.4,1.2,-6.0,0.1,0.6
Cc1ccc(N(C)C(=O)c2ccc(CNc3c(N4CCC(C)CC4)c(=O)c3=O)cc2)cc1,20.1*,2.2,-5.7,7.8,1.2,2.3,1.9
Cc1ccc(S(=O)(=O)N2CCC(C(=O)NCCCN3CCOCC3)CC2)cc1C,18.3*,3.6,-3.2,-1.2,-2.6,3.5,3.2
NS(=O)(=O)c1ccc(N/N=C/c2ccc(C(=O)O)cc2)c([N+](=O)[O-])c1,-6.6,5.4,0.8,0.8,-5.8,1.7,/
CC(=O)Nc1ccc(OCC(C)CN2CCC(C(O)(c3ccccc3)c3ccccc3)CC2)cc1 (configuration not stated),3.2,-5.6,/,-3.6,-1.9,/,/
CC(/C=N/Nc1nc(C)cc(=O)[nH]1)=C\c1ccccc1,2.8,-5.9,-3.2,-1.1,1.6,4.8,/
Cc1cc(C)nc(N/N=C/c2cccc(Cl)c2)n1,-0.4,0.9,-3.8,8.0,0.8,4.4,/
S=C1Nc2ccccc2CS1,6.9,4.6,1.9,0.5,2.7,-3.2,/
COC(=O)c1sc(-c2ccccc2)cc1NC(=O)C1CC1,-0.3,-5.8,9.0,-10.4,-6.8,-23.6,/
Cc1ccccc1C(=O)OCC(=O)Nc1cccc(S(=O)(=O)N2CCCCC2)c1,-19.1,-4.1,-8.5,-19.6,-4.2,-23.8,/
SMILES,SIAE inh,Tn6 DDE FP,TCR CD3 inh,ABHD4 inh,Tn7 DDE FP,HTRA1 inh,SIAE confirm
O=Nc1c(O)[nH]c2ccc(Cl)cc12,28.3*,-2.5,-10.8,3.2,-1.3,14.3,24.6*
Oc1ccc(Br)cc1/C=N/NC(=S)NCCc1ccccc1,18.0*,6.6,9.1,-5.0,2.1,21.8,9.6
O=C(O)c1cccc(-n2cccc2/C=C2/NC(=O)N(c3cccc(Cl)c3)C2=O)c1,0.2,3.0,5.0,6.5,-2.5,-6.2,/
O=[N+]([O-])c1ccc(N=Nc2c(O)[nH]c3ccc(F)cc23)cc1,-12.4,-0.5,-4.8,5.0,-6.2,0.2,/
CC1CN(S(=O)(=O)c2ccc(C(=O)NC3CCCCC3)cc2)CC(C)O1 (configuration not stated),18.2*,-0.6,4.9,-0.2,-3.3,-7.3,1.4
CCOC(=O)C1CCCN(C(=O)c2ccc(OC)c([N+](=O)[O-])c2)C1 (configuration not stated),29.7*,-0.5,-1.8,4.7,1.5,4.5,-3.0
COc1ccc(C2CC(C)(c3ccc(OC)cc3)Nc3ccccc3N2)cc1 (configuration not stated),17.1*,-9.6,-8.9,-3.2,6.2,-3.6,2.4
Cc1cccc2c(N=O)c(O)[nH]c12,45.5*,2.7,5.9,5.2,-0.2,35.4,42.5*
Cc1cc(OC(=O)c2cc(F)c(F)cc2Cl)nc(C)n1,19.4*,9.3,-0.8,6.8,-2.4,7.2,2.6
CCc1ccc(O)c(CNCCNCc2cc(CC)ccc2O)c1,-2.5,1.7,-1.4,20.1,3.7,25.0,/
CC(=O)c1c(C)[nH]c(C(=O)OCC(=O)NNC(=O)c2ccc([N+](=O)[O-])cc2)c1C,-0.9,-0.2,1.1,-1.8,-1.2,-0.4,/
O=[N+]([O-])c1cc(Cl)cc(/C=N/Nc2nc3ccccc3s2)c1O,4.3,-2.2,-0.8,8.3,6.6,26.2,/
CCCCCCCCN1CCS(=O)(=O)N(Cc2ccccc2)C(C(=O)OC)C1 (configuration not stated),-1.2,-13.6,/,-1.9,2.3,/,/
COc1ccccc1NC(=O)c1cc2cc(Br)ccc2cc1O,42.7*,-13.4,7.7,1.5,2.3,26.4,-2.8
COc1cc(/C=N/NC(=O)C2COc3ccccc3O2)ccc1O (configuration not stated),20.0*,-4.9,-0.2,2.6,2.0,2.8,7.9
Cc1cc2nc3ccc(=[N+](C)C)cc-3sc2cc1N,/,/,/,/,/,28.5,/
CC(=O)C(Cc1ccccc1)NC(=O)CCl (configuration not stated),-1.9,4.5,4.2,-2.1,-2.2,-5.9,/
COC(=O)C1CCN(C(=O)COC(=O)c2ccc(OC)c(S(=O)(=O)N3CCCc4ccccc43)c2)CC1,20.6*,-7.1,0.1,5.5,-3.4,-4.6,-2.5
